ChEMBL document CHEMBL4359873, “Benzothienoquinazolinones as new multi-target scaffolds: Dual inhibition of human Topoisomerase I and tubulin polymerization” (Eur J Med Chem, 2019)
Calls of active or inactive are those of the source. The rule behind the calls is not given here.

Tests used:
[1] = target: T1, DNA topoisomerase 1 (Homo sapiens) (UniProt P11387); test: Inhibition of recombinant human topoisomerase 1 mediated DNA relaxation assessed as uncleaved plasmid DNA at 50 uM using supercoiled pHOT1 plasmid as substrate after 1 hr by ethidium bromide staining based agarose gel electrophoresis
T1 sequence (whole entry): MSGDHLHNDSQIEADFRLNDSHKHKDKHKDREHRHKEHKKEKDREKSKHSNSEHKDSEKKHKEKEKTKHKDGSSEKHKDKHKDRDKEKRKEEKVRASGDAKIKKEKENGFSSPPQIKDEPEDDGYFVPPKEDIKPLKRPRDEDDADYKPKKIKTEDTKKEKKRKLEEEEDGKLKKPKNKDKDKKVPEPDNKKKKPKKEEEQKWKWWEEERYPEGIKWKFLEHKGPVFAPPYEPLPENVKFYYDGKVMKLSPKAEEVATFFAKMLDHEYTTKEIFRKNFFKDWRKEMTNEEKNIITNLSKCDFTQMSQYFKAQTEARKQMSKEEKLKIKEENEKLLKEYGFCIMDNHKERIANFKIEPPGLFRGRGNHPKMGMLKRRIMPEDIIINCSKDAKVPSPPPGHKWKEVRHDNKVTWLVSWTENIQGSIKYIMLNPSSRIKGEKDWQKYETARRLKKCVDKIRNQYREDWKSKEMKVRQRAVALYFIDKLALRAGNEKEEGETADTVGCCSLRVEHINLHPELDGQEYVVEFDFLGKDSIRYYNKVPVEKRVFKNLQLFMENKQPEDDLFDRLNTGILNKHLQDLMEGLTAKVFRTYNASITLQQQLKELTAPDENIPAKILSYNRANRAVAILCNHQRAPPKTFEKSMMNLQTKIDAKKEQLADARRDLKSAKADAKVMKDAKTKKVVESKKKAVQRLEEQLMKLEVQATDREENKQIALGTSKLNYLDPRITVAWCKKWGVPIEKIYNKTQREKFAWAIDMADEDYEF
Outline: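 Relaxation in 20 µL: 0.25 µg supercoiled pHOT1 in TE buffer, 2 units recombinant hTopo I, compound at 50 µM final, 1 h at 37 °C. Run on 1% agarose in 1x TAE without EB, then stained 30 min with EB (0.5 µg/mL), washed 15 min in water, viewed under UV. Three repeats.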

MCF7 = test: Antiproliferative activity against ER-alpha positive human MCF7 cells assessed as reduction in cell viability after 72 hrs by MTT assay; type: functional, cell-based; details: MCF7, 72 h
Outline: (§1)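 Cells seeded, grown 24 h in full medium, then serum-starved 24 h before compound exposure. Six concentrations (0.1, 1, 10, 20, 40, 100 µM) tested in triplicate; MTT absorbance read at 570 nm; results as % of basal, IC50 calculated. Means ± standard deviations. MCF-7 in DMEM-F12 with 5% NCS, MDA-MB-231 with 5% FBS, MCF-10A with 5% horse serum plus hEGF, insulin, hydrocortisone, cholera enterotoxin; 37 °C, 5% CO2.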

Tubulin (Bos taurus) [2] = target: T2, Tubulin (Bos taurus) (UniProt Q6B856+Q862L2+Q862F3); test: Inhibition of bovine tubulin assessed as decrease in tubulin polymerization gradually followed by steady state decrease measured after 15 mins by turbidimetric assay; type: protein assay
Outline: (§2)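 Kit-based assay: 60 µM tubulin in 1x PB-GTP with compound at 10 µM final (DMSO vehicle control), 37 °C, 10 s shaking before each reading. Turbidity read at 350 nm every 30 s for 90 min. Paclitaxel and Vinblastine at 10 µM final as stabilizing and destabilizing references.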

[3] = target: DNA topoisomerase 2-alpha (Homo sapiens) (UniProt P11388); test: Inhibition of human topoisomerase 2 mediated decatenation up to 100 uM using kinetoplast DNA as susbtrate after 1 hr by ethidium bromide staining based agarose gel electrophoresis
MDA-MB-231 = test: Antiproliferative activity against triple negative human MDA-MB-231 cells assessed as reduction in cell viability after 72 hrs by MTT assay; type: functional, cell-based; details: MDA-MB-231, 72 h; outline: as §1
MCF-10A = test: Cytotoxicity against human MCF10A cells assessed as reduction in cell viability after 72 hrs by MTT assay; type: cell-based; outline: as §1
Tubulin (Bos taurus) [4] = target: T2, Tubulin (Bos taurus); test: Inhibition of bovine tubulin at 10 uM assessed as tubulin heterodimers assembly to form microtubule by measuring OD at 350nm in presence of GTP measured every 30 secs for 90 mins by turbidimetric assay; type: protein assay; outline: as §2
[5] = target: DNA topoisomerase 2-alpha (Homo sapiens) (UniProt P11388); test: Inhibition of human topoisomerase 2 mediated decatenation at 50 uM using kinetoplast DNA as susbtrate after 1 hr by ethidium bromide staining based agarose gel electrophoresis
Outline: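 Decatenation in 20 µL with 0.2 µg kinetoplast DNA and 3 units hTopo II; compounds at 50 µM, 1 h at 37 °C.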

Tubulin (Bos taurus) [6] = target: T2, Tubulin (Bos taurus); test: Inhibition of bovine tubulin assessed as decrease in tubulin polymerization gradually followed by steady state decrease measured after 30 mins by turbidimetric assay; type: protein assay; outline: as §2

Chain of DNA topoisomerase 2-alpha (Homo sapiens) (P11388 whole entry): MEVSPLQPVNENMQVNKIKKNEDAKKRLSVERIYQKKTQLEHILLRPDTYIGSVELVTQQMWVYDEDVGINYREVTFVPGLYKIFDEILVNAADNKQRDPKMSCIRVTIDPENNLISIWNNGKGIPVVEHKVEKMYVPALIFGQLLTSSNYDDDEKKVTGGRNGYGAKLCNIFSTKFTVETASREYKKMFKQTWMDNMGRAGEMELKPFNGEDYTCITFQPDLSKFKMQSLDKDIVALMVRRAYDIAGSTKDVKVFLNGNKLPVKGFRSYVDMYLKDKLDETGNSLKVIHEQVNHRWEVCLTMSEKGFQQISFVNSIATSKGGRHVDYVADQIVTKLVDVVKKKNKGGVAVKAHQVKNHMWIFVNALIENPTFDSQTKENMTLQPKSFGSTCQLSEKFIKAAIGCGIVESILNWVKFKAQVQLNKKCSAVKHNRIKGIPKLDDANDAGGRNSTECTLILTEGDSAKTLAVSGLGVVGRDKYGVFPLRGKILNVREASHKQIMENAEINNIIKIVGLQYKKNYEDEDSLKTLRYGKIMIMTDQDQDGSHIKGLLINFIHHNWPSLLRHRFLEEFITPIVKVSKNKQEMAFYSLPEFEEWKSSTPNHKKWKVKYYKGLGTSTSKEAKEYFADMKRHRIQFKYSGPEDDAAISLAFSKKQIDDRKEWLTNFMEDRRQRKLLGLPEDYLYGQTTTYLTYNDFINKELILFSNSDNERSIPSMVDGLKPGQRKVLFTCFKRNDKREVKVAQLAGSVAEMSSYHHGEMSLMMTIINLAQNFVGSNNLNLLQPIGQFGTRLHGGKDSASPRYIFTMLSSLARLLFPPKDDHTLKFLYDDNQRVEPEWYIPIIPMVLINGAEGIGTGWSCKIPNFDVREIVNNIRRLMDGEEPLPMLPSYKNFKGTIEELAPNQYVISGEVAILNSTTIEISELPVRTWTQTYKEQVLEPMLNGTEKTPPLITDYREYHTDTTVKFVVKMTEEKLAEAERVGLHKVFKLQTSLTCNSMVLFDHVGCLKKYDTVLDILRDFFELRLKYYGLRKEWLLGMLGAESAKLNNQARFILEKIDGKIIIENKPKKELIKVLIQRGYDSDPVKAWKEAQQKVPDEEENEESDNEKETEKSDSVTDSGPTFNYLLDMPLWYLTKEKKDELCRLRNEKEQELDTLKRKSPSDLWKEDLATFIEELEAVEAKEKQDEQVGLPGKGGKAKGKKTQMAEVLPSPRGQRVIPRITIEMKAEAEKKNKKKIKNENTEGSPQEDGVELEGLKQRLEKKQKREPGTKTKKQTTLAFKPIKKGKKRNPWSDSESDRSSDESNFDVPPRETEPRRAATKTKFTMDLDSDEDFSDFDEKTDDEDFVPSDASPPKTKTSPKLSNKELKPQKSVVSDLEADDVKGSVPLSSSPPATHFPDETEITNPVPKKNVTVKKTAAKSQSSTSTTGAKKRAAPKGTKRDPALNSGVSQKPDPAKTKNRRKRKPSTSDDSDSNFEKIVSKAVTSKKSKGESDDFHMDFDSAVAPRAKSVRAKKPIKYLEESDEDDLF

| SMILES | inhibition [1] | IC50 (MCF7) [µM] | inhibition (Tubulin (Bos taurus) [2]) | inhibition [3] | IC50 (MDA-MB-231) [µM] | IC50 (MCF-10A) [µM] | OD (Tubulin (Bos taurus) [4]) | inhibition [5] | inhibition (Tubulin (Bos taurus) [6]) |
| --- | --- | --- | --- | --- | --- | --- | --- | --- | --- |
| CCCNc1nc2ccc3c4ccccc4sc3c2c(=O)[nH]1 | Active | 40.7 | Active | inactive | 3.88 | > 100 | 0.24 | inactive | – |
| O=c1[nH]c(NC2CCCC2)nc2ccc3c4ccccc4sc3c12 | – | 45.6 | – | – | 5.59 | > 100 | – | – | – |
| O=c1[nH]c(N2CCOCC2)nc2ccc3c4ccccc4sc3c12 | – | 21.2 | – | – | 9.43 | > 100 | – | – | – |
| CC(=O)O[C@H]1C(=O)[C@@]2(C)[C@H]([C@H](OC(=O)c3ccccc3)[C@]3(O)C[C@H](OC(=O)[C@H](O)[C@@H](NC(=O)c4ccccc4)c4ccccc4)C(C)=C1C3(C)C)[C@]1(OC(C)=O)CO[C@@H]1C[C@@H]2O | – | – | – | – | – | – | 0.52 | – | – |
| CCCCCN(CCCCC)c1nc2ccc3c4ccccc4sc3c2c(=O)[nH]1 | – | 75.2 | – | – | 42.4 | > 100 | – | – | – |
| Cc1c2ccncc2c(C)c2c1[nH]c1ccccc12 [ELLIPTECINE] | Active | – | – | – | 1.85 | 1.2 | – | – | – |
| CC[C@]1(O)C[C@@H]2CN(CCc3c([nH]c4ccccc34)[C@@](C(=O)OC)(c3cc4c(cc3OC)N(C)[C@H]3[C@@](O)(C(=O)OC)[C@H](OC(C)=O)[C@]5(CC)C=CCN6CC[C@]43[C@@H]65)C2)C1 [VINBLASTINE] | – | 15 | – | – | – | 25.9 | 0.2 | – | – |
| CCCN(CCC)c1nc2ccc3c4ccccc4sc3c2c(=O)[nH]1 | – | 42 | – | inactive | 4.69 | > 100 | 0.26 | inactive | Active |
| CCCCNc1nc2ccc3c4ccccc4sc3c2c(=O)[nH]1 | – | 74.5 | – | – | 38.9 | > 100 | – | – | – |
